{"data": "Measurements gathered from unrelated publications"}
{"SMILES": "O=c1c2cc(Cl)c(CO)cc2[nH]c(=S)n1Cc1cncnc1", "assay": "metabolic stability", "test system": "mouse, liver microsomes", "conditions": "1 µM, pH 7.4", "endpoint": "half-life", "result": "57.9 min"}
{"SMILES": "Cl.Cn1c(=O)n(CCCCN2CCC3(CC2)OCc2ccccc23)c2ccccc21", "test system": "male Sprague-Dawley rat, plasma", "conditions": "intravenous, 10 mg/kg", "endpoint": "half-life", "result": "216 min"}
{"SMILES": "Cc1[nH]c(C)c(S(=O)(=O)Nc2ccc(S(=O)(=O)F)c(Cl)c2)c1C(=O)N1CCC(F)(F)C1", "assay": "metabolic stability", "test system": "mouse, liver microsomes", "endpoint": "half-life", "result": "32 min"}
{"SMILES": "CC[C@H](C)CCCCC(=O)N[C@@H](CCN)C(=O)N[C@H](C(=O)N[C@@H](CCN)C(=O)N[C@H]1CCNC(=O)[C@H]([C@@H](C)O)NC(=O)[C@H](CCN)NC(=O)[C@H](CCN)NC(=O)[C@H](CC(C)C)NC(=O)[C@@H](CC(C)C)NC(=O)[C@H](CCN)NC1=O)[C@@H](C)O", "test system": "male Sprague-Dawley rat, plasma", "conditions": "intravenous, 5 mg/kg", "endpoint": "C0", "result": "15400 ng/mL"}
{"SMILES": "C#Cc1nc(C(=O)N2CCC(NC(=O)c3cnc(-c4ccccc4)s3)(c3nc4ccccc4n3C)CC2)cs1", "assay": "metabolic stability", "test system": "mouse, liver microsomes", "endpoint": "half-life", "result": "~20 min"}
{"SMILES": "Cc1ccc2cc(N3CCC4(O)C(=O)c5cc(C)c(C)cc5N=C34)ccc2n1 (stereo not shown)", "test system": "rat, plasma", "conditions": "intravenous, 2 mg/kg", "endpoint": "half-life", "result": "186 min"}
{"SMILES": "Cc1[nH]c(C)c(S(=O)(=O)Nc2ccc(S(F)(F)(F)(F)F)cc2)c1C(=O)N1CCC(F)(F)C1", "assay": "metabolic stability", "test system": "mouse, liver microsomes", "endpoint": "half-life", "result": "20 min"}
{"SMILES": "CN1CCC[C@H]1c1cccnc1", "test system": "rat, plasma", "conditions": "intravenous, 0.1 mg/kg", "endpoint": "half-life", "result": "68 min"}
{"SMILES": "CC(=O)c1c(C)c2cnc(Nc3ccc(C4CCN(CCS(C)(=O)=O)CC4)cn3)nc2n(C2CCCC2)c1=O", "assay": "metabolic stability", "test system": "mouse, liver microsomes", "endpoint": "half-life", "result": "72.2 min"}
{"SMILES": "CC(C)CC(=O)OC[C@H]1O[C@@](C#N)(c2ccc3c(N)ncnn23)[C@H](O)[C@@H]1O", "assay": "metabolic stability", "test system": "mouse, hepatocytes", "conditions": "5 µM", "endpoint": "half-life", "result": "< 4.36 min"}
